Measured values reported in ChEMBL document CHEMBL3399995, “Synthesis and biological evaluation of benzimidazole acridine derivatives as potential DNA-binding and apoptosis-inducing agents” (Bioorg Med Chem, 2015).
Calls of active or inactive are those of the source. No cut-off for these calls is given here.

Assays:
[1] = molecular target: T1, DNA topoisomerase 1 (Homo sapiens) (UniProt P11387); experiment: Inhibition of recombinant human DNA topoisomerase 1 assessed as relaxation of plasmid DNA pBR322 at 50 uM by agarose gel electrophoresis
T1 sequence (whole entry): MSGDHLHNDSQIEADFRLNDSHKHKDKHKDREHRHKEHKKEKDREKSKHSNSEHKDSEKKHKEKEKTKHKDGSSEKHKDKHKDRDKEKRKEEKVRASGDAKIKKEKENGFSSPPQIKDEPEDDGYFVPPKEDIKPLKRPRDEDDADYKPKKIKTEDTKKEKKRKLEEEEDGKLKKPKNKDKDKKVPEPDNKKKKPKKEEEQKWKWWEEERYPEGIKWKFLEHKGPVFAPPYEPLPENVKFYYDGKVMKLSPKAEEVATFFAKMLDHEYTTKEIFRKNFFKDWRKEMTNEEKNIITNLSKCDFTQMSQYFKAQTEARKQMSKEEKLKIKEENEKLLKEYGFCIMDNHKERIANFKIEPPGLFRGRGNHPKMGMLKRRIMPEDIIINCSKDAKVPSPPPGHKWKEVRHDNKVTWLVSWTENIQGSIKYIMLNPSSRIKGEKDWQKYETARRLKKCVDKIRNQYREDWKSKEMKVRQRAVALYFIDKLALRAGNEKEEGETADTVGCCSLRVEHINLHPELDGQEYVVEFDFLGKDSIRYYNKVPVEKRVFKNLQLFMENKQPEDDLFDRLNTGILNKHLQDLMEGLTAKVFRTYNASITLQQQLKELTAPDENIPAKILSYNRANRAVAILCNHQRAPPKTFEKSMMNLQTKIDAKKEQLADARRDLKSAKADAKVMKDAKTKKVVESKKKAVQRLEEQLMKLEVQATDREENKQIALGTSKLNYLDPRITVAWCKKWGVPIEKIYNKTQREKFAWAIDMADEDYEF
In short: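 pBR322 (100 ng) was incubated with 1.0 unit recombinant human topoisomerase I and compound (50 μM) at 37 °C for 30 min. Relaxation buffer was 35 mM Tris-HCl pH 8.0, 5 mM MgCl2, 72 mM KCl, 0.01% BSA, 2 mM spermidine, 5 mM DTT. Products were resolved on 1% agarose in TAE at 100 V for 25 min and stained with ethidium bromide.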

HepG2 = experiment: Antiproliferative activity against human HepG2 cells after 48 hrs by MTT assay; format: functional, cell-based; details: HepG2, 48 h
In short: (§1)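 Cells were grown at 37 °C in 5% CO₂ with 10% FBS, penicillin and streptomycin. Media were IMDM for K562; DMEM for HepG-2, A-375, U-118 MG and A172; RPMI 1640 for CNE-2 and HeLa; MEM-EBSS for U251. MTT (5 mg/mL) was added for 4 h at 37 °C, formazan dissolved in DMSO, and A490 read. IC50 is the concentration giving 50% growth inhibition.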

K562 [2] = experiment: Antiproliferative activity against human K562 cells after 48 hrs by MTT assay; format: functional, cell-based; details: K562, 48 h; in short: as §1
K562 [3] = experiment: Induction of apoptosis in human K562 cells assessed as early apoptotic cells at 2.5 uM by annexin V-FITC/propidium iodide staining-based flow cytometry (reference value: 0.709%)
K562 [4] = experiment: Induction of apoptosis in human K562 cells assessed as loss of mitochondrial membrane potential at 2.5 uM using JC-1 staining by fluorescence assay; format: functional, cell-based
In short: (§2)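 Mitochondrial membrane potential in treated K562 cells (0, 2.5, 10 μM) was measured with a JC-1 kit. Red fluorescence marks high potential and green marks low. CCCP at 10 μM served as positive control.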

Calf thymus DNA [5] = experiment: Binding affinity to calf thymus DNA after 3 mins by fluorescence absorption spectroscopy; format: nucleic-acid assay; details: Bos taurus
In short: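 Fluorescence titration of the compound (3.75 μM final) in 10 mM Tris-HCl, 10 mM NaCl, pH 7.0, with ct DNA at 0, 1, 2, 3, 4 and 5 μM final. Samples sat 3 min before emission spectra were recorded. The binding constant came from the Stern-Volmer fit F0/F = 1 + K[Q], with [Q] the DNA concentration.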

K562 [6] = experiment: Induction of apoptosis in human K562 cells assessed as early apoptotic cells at 10 uM by annexin V-FITC/propidium iodide staining-based flow cytometry (reference value: 0.709%)
[7] = Antiproliferative activity against human CNE2 cells after 48 hrs by MTT assay; format: functional, cell-based; details: CNE-2, 48 h; in short: as §1
[8] = Antiproliferative activity against human A172 cells after 48 hrs by MTT assay; format: functional, cell-based; details: A 172, 48 h; in short: as §1
Calf thymus DNA [9] = experiment: Binding affinity to calf thymus DNA after 3 mins by UV-vis absorption spectra analysis; format: nucleic-acid assay, Bos taurus
In short: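 ct DNA titration of the compound (40 μM) in 10 mM Tris-HCl, 10 mM NaCl, pH 7.0, at [DNA]/[compound] 0–1.0, in a 1.0 cm quartz cell. Samples sat 3 min before UV-vis spectra were recorded. Kb was taken as the slope-to-intercept ratio of [DNA]/(εa−εf) plotted against [DNA].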

K562 [10] = experiment: Induction of apoptosis in human K562 cells assessed as apoptotic cells at 10 uM by annexin V-FITC/propidium iodide staining-based flow cytometry (reference value: 0.162%)
HeLa = experiment: Antiproliferative activity against human HeLa cells after 48 hrs by MTT assay; format: functional, cell-based; in short: as §1
U-251 = experiment: Antiproliferative activity against human U251 cells after 48 hrs by MTT assay; format: functional, cell-based; details: U-251, 48 h; in short: as §1
[11] = Antiproliferative activity against human U118MG cells after 48 hrs by MTT assay; format: functional, cell-based; details: U-118-MG; in short: as §1
K562 [12] = experiment: Induction of apoptosis in human K562 cells assessed as activation of caspase 9 at 10 uM after 48 hrs by Western blot analysis; format: functional, cell-based
In short: (§3)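 K562 cells in 6 cm dishes were exposed to 1, 5 or 10 μM for 48 h, then lysed at 0 °C for 0.5 h and spun at 20,000 g for 10 min. Protein was measured by BCA. Lysates were run on 12% SDS-PAGE and transferred to PVDF. Membranes were blocked in 5% milk for 1 h, then given primary antibody overnight at 4 °C.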

K562 [13] = experiment: Induction of apoptosis in human K562 cells assessed as viable cells at 2.5 uM by annexin V-FITC/propidium iodide staining-based flow cytometry (reference value: 98.9%); format: functional; details: read-out: Activity
K562 [14] = experiment: Induction of apoptosis in human K562 cells assessed as activation of caspase 3 at 10 uM after 48 hrs by Western blot analysis; format: functional, cell-based; in short: as §3
K562 [15] = experiment: Induction of apoptosis in human K562 cells assessed as viable cells at 10 uM by annexin V-FITC/propidium iodide staining-based flow cytometry (reference value: 98.9%); format: functional; details: read-out: Activity
K562 [16] = experiment: Induction of apoptosis in human K562 cells assessed as late apoptotic or necrotic cells at 2.5 uM by annexin V-FITC/propidium iodide staining-based flow cytometry (reference value: 0.162%)
K562 [17] = experiment: Induction of apoptosis in human K562 cells assessed as loss of mitochondrial membrane potential at 10 uM using JC-1 staining by fluorescence assay; format: functional, cell-based; in short: as §2
K562 [18] = experiment: Induction of apoptosis in human K562 cells assessed as necrotic cells at 10 uM by annexin V-FITC/propidium iodide staining-based flow cytometry (reference value: 0.203%); format: functional
K562 [19] = experiment: Induction of apoptosis in human K562 cells assessed as PARP cleavage at 10 uM after 48 hrs by Western blot analysis; format: functional, cell-based; in short: as §3
K562 [20] = experiment: Induction of apoptosis in human K562 cells assessed as activation of caspase 7 at 10 uM after 48 hrs by Western blot analysis; format: functional, cell-based; in short: as §3
K562 [21] = experiment: Induction of apoptosis in human K562 cells assessed as downregulation of Bcl-xL protein expression at 10 uM after 48 hrs by Western blot analysis; format: functional, cell-based; in short: as §3
A-375 = experiment: Antiproliferative activity against human A375 cells after 48 hrs by MTT assay; format: functional, cell-based; details: A-375, 48 h; in short: as §1
K562 [22] = experiment: Induction of apoptosis in human K562 cells assessed as necrotic cells at 2.5 uM by annexin V-FITC/propidium iodide staining-based flow cytometry (reference value: 0.203%); format: functional

SMILES: Fc1ccc2c(NCc3nc4ccccc4[nH]3)c3ccccc3nc2c1
- inhibition [1]: Active
- IC50 (HepG2): 10.7 µM
- IC50 (K562 [2]): 28.5 µM

SMILES: c1ccc2[nH]c(Nc3c4ccccc4nc4ccccc34)nc2c1
- inhibition [1]: Active
- IC50 (HepG2): 4.01 µM
- IC50 (K562 [2]): > 50 µM

SMILES: COc1cccc2c(NCc3nc4ccccc4[nH]3)c3ccccc3nc12
- inhibition [1]: Active
- IC50 (HepG2): 28.5 µM
- IC50 (K562 [2]): 7.46 µM

SMILES: Cc1cccc2c(NCc3nc4ccccc4[nH]3)c3ccccc3nc12
- inhibition [1]: Active
- IC50 (HepG2): > 50 µM
- IC50 (K562 [2]): 42.6 µM

SMILES: Clc1ccc2nc3ccccc3c(NCc3nc4ccccc4[nH]3)c2c1
- inhibition [1]: Active
- IC50 (HepG2): 40.6 µM
- IC50 (K562 [2]): 11.8 µM

SMILES: COc1ccc2c(NCc3nc4ccccc4[nH]3)c3ccccc3nc2c1
- inhibition [1]: Active
- IC50 (HepG2): 15.4 µM
- IC50 (K562 [2]): 15.2 µM

SMILES: c1ccc2[nH]c(Sc3c4ccccc4nc4ccccc34)nc2c1
- inhibition [1]: Active
- IC50 (HepG2): > 50 µM
- IC50 (K562 [2]): 14 µM

SMILES: COc1ccc2nc3ccccc3c(Nc3nc4ccccc4[nH]3)c2c1
- inhibition [1]: Active
- IC50 (HepG2): 4.53 µM
- IC50 (K562 [2]): 8.63 µM

SMILES: c1ccc2[nH]c(CNc3c4ccccc4nc4ccccc34)nc2c1
- inhibition [1]: Active
- IC50 (HepG2): > 50 µM
- IC50 (K562 [2]): 11.2 µM

SMILES: Fc1cc2nc3ccccc3c(NCc3nc4ccccc4[nH]3)c2cc1F
- inhibition [1]: Active
- IC50 (HepG2): 25.7 µM
- IC50 (K562 [2]): 17.4 µM

SMILES: COc1cccc2c(Nc3nc4ccccc4[nH]3)c3ccccc3nc12
- inhibition [1]: Active
- IC50 (HepG2): 6.32 µM
- IC50 (K562 [2]): 7.2 µM

SMILES: Cc1ccc2c(NCc3nc4ccccc4[nH]3)c3ccccc3nc2c1
- inhibition [1]: Active
- IC50 (HepG2): 32.6 µM
- IC50 (K562 [2]): 25.1 µM

SMILES: CCc1ccc2nc3ccccc3c(NCc3nc4ccccc4[nH]3)c2c1
- inhibition [1]: Active
- IC50 (HepG2): > 50 µM
- IC50 (K562 [2]): 7.52 µM

SMILES: CCCCc1ccc2nc3ccccc3c(NCc3nc4ccccc4[nH]3)c2c1
- early apoptotic cells at 2.5 µM (K562 [3]): 14.9%
- Activity (K562 [4]): Active
- Activity (Calf thymus DNA [5]): Active
- early apoptotic cells at 10 µM (K562 [6]): 57.3%
- inhibition [1]: Active
- IC50 [7]: 2.62 µM
- IC50 [8]: 2.86 µM
- Kb (Calf thymus DNA [9]): 1.88 ×10⁵ /M
- apoptotic cells at 10 µM (K562 [10]): 10.6%
- IC50 (HeLa): 2.76 µM
- IC50 (U-251): 2.39 µM
- IC50 [11]: 1.98 µM
- Activity (K562 [12]): Active
- viability at 2.5 µM (K562 [13]): 83.3%
- Activity (K562 [14]): Active
- viability at 10 µM (K562 [15]): 30.8%
- late apoptotic or necrotic cells at 2.5 µM (K562 [16]): 1.27%
- Activity (K562 [17]): Active
- Activity (K562 [18]): 1.37%
- Activity (K562 [19]): Active
- Activity (K562 [20]): Active
- Activity (K562 [21]): Active
- IC50 (A-375): 3.2 µM
- IC50 (HepG2): 8.11 µM
- Activity (K562 [22]): 0.55%
- IC50 (K562 [2]): 2.68 µM

SMILES: c1ccc2[nH]c(-c3ccc(Nc4c5ccccc5nc5ccccc45)cc3)nc2c1
- inhibition [1]: Active
- IC50 (HepG2): > 50 µM
- IC50 (K562 [2]): 2.82 µM

SMILES: Cc1ccc2nc3ccccc3c(NCc3nc4ccccc4[nH]3)c2c1
- inhibition [1]: Active
- IC50 (HepG2): 38.8 µM
- IC50 (K562 [2]): 12.3 µM

SMILES: COc1ccc2nc3ccccc3c(NCc3nc4ccccc4[nH]3)c2c1
- inhibition [1]: Active
- IC50 (HepG2): 8.92 µM
- IC50 (K562 [2]): 4.68 µM
